Screening results as filed in PubChem.
In the library only some 2.7% were active in any assay of this set; here they are far more common.
V1aR counter: activates human V1a receptor in oxytocin agonist counter-screen. P37288. CHO-V1R cells, Fluo-8 calcium fluorescence, agonist mode; 0% DMSO, 100% 3 nM vasopressin. activation, % at 3 µM. 320,000 compounds, 0.25% hits;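 active = activation above the mean activation of all tested compounds plus 3 SD, per screening run, cut at about 20% in these data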;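 note: signal is peak over basal fluorescence ratio across a 100 second FLIPR read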
Target sequence (P37288 whole entry, looked up): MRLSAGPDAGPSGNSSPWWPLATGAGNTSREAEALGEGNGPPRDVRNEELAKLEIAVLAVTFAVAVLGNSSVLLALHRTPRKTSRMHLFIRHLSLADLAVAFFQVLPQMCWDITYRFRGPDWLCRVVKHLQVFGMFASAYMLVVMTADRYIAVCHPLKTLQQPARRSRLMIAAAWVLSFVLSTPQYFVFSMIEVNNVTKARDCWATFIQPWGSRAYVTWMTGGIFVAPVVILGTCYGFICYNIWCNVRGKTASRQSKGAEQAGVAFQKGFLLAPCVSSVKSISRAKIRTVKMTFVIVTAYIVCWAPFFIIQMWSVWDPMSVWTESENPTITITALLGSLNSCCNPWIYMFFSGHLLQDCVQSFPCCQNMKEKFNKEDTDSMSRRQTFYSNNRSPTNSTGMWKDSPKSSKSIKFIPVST
OX1R antag-1: blocks the human orexin 1 receptor | OX1R-expressing cells, FRET antagonist read-out | inhibition, % at 6.6 µM | O43613 | 330,000 compounds, 1.8% hits; in the data active = inhibition mostly above about 38%, no sharp cut-off; inactive = mostly below about 40%;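 note: 0% = agonist challenge alone and 100% = reference antagonist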
OXTR ag: agonists of human oxytocin receptor. P30559. AID 2435. 320,000 compounds, 0.32% hits. activation, % at 3 µM. CHO-OTR cells, Fluo-8 calcium fluorescence; normalized: DMSO 0%, oxytocin 100%;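 active = activation above the mean of all tested compounds plus 3 SD, cutoff set per screening run, cut at about 20% in these data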;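 note: peak over basal fluorescence ratio from a 100 s FLIPR kinetic read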
OXTR potentiate: potentiators of human oxytocin receptor; 320,000 compounds, 0.061% hits; P30559; activation, % at 3 µM; AID 2445; CHO-OTR cells, Fluo-8 calcium fluorescence, potentiator mode; 0% = oxytocin EC15, 100% = EC100;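 active = activation above that plate's cutoff, the mean activation of tested compounds plus 3 SD, cut at about 6.6% in these data, passing the limit was not always enough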;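 note: 100% uses oxytocin at 75 nM as the full agonist control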
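System: human OTR in CHO cells / Also added: sub-maximal oxytocin, roughly EC15 / Control set: EC15 oxytocin low, 75 nM oxytocin high / Schedule: 6 min compound pre-incubation at room temperature, 100 s kinetic read / Compound: single-point 3.0 µM / Replication: singlicate / Technique: Fluo-8 calcium dye fluorescence / Read-out basis: % activation of max/min ratio relative to oxytocin controls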
OX1R antag-2: blocks the human orexin 1 receptor; CHO/OX1R cells, Fluo-8 calcium fluorescence, orexin A; 330,000 compounds, 0.43% hits; AID 434989; inhibition, % at 5 µM;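 active = inhibition above its plate's threshold, mean inhibition of all tested compounds on the plate plus 3 SD, cut at about 37% in these data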;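 note: 0% = orexin A challenge wells and 100% = SB-334867-A antagonist wells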
CHO parental Ca: counter-screen: ATP calcium response change in parental CHO cells. AID 463079. parental CHO-K1, ATP-induced calcium, Fluo-8 fluorescence. inhibition, % at 5.6 µM. 330,000 compounds, 0.63% hits;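 active = inhibition above that plate's mean sample inhibition plus 3 SD, cut at about 26% in these data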;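 note: 0% = ATP-challenged DMSO wells and 100% = DMSO wells without ATP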
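Test system: untransfected parental CHO cell line. Compound: one dose, 5.6 µM nominal. Detection: intracellular calcium via Fluo-8 no-wash fluorescent dye. Measure: % inhibition. Benchmarks: ATP-challenged DMSO wells low, unchallenged DMSO wells high.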
An asterisk follows results filed as active.

What do the screens show for `CCN1CCN(c2c(/C=C3\SC(=S)N(Cc4ccco4)C3=O)c(C)c(C#N)c(=O)n2C)CC1`?
V1aR counter: 20*; OX1R antag-1: 9; OXTR ag: 14; OXTR potentiate: -10; OX1R antag-2: 8; CHO parental Ca: 7

What do the screens show for `Cc1cc(C)cc(OCC(=O)OC(C)C(=O)Nc2ccc(Cl)cn2)c1` (centres undefined)?
V1aR counter: 6; OX1R antag-1: 3; OXTR ag: 0; OXTR potentiate: -16; OX1R antag-2: -43; CHO parental Ca: -19

Results for O=C(COC(=O)c1ccc(Cl)nc1)NC1CCCc2ccccc21 (centres undefined) ?
V1aR counter: 0; OX1R antag-1: 7; OXTR ag: -1; OXTR potentiate: -5; OX1R antag-2: -11; CHO parental Ca: -26

How did Cn1c(=O)n(C)c2cc([N+](=O)[O-])c(N3CCN(S(C)(=O)=O)CC3)cc21 do in these assays?
V1aR counter: 0; OX1R antag-1: 59; OXTR ag: 2; OXTR potentiate: -4; OX1R antag-2: -8; CHO parental Ca: 3

What do the screens show for `COc1ccccc1N(CC(O)Cn1c(C)nc2ccccc21)S(=O)(=O)c1ccccc1` (centres undefined)?
V1aR counter: 0; OX1R antag-1: 63*; OXTR ag: 1; OXTR potentiate: -6; OX1R antag-2: 10; CHO parental Ca: -18

Results for O=S(=O)(Nc1ccccc1OC(F)F)c1ccc(S(=O)(=O)N2CCCC2)cc1 ?
V1aR counter: 2; OX1R antag-1: 31*; OXTR ag: 6; OXTR potentiate: -8; OX1R antag-2: 8; CHO parental Ca: -11

What do the screens show for `N#Cc1cc([N+](=O)[O-])ccc1N1CCN(c2ccccc2O)CC1`?
V1aR counter: 3; OX1R antag-1: 23; OXTR ag: 3; OXTR potentiate: -25; OX1R antag-2: -12; CHO parental Ca: 32*

Results for C[n+]1c(/C=C/c2ccc(O)cc2)ccc2ccccc21 ?
V1aR counter: 1; OX1R antag-1: 73*; OXTR ag: 0; OXTR potentiate: -6; OX1R antag-2: -9; CHO parental Ca: -2

How did O=C(Cn1[nH]c(=O)c2ccccc2c1=O)NCCN1C(=O)S/C(=C\c2ccccc2)C1=O do in these assays?
V1aR counter: 7; OX1R antag-1: 11; OXTR ag: 6; OXTR potentiate: -10; OX1R antag-2: -6; CHO parental Ca: -6

How did COc1ccc(C)cc1NC(=O)C1CCCN1S(=O)(=O)c1ccccc1F (centres undefined) do in these assays?
V1aR counter: 0; OX1R antag-1: 52*; OXTR ag: -2; OXTR potentiate: -4; OX1R antag-2: 14; CHO parental Ca: -25

How did O=C(/C=C/c1ccc(F)cc1)NC(Cc1c[nH]c2ccccc12)C(=O)O (centres undefined) do in these assays?
V1aR counter: 1; OX1R antag-1: 8; OXTR ag: 1; OXTR potentiate: -17; OX1R antag-2: -10; CHO parental Ca: -9

How did CCS(=O)(=O)CCSc1nc2ccccc2s1 do in these assays?
V1aR counter: 0; OX1R antag-1: 14; OXTR ag: 0; OXTR potentiate: -5; OX1R antag-2: -16; CHO parental Ca: -15

How did Cc1csc2ncnc(N3CCN(S(=O)(=O)c4cccc(C(F)(F)F)c4)CC3)c12 do in these assays?
V1aR counter: 8; OX1R antag-1: 56*; OXTR ag: 4; OXTR potentiate: -15; OX1R antag-2: 20; CHO parental Ca: 59*

What do the screens show for `CCOc1ccc(OCCCC(=O)N(CC)CC(=O)Nc2c(F)cccc2F)cc1`?
V1aR counter: 5; OX1R antag-1: 4; OXTR ag: 5; OXTR potentiate: -7; OX1R antag-2: -23; CHO parental Ca: -23

How did CN(C)c1ccc(/C=N/NC(=O)C(=O)/C=C2\NC3(CCCC3)Cc3ccccc32)cc1 do in these assays?
V1aR counter: 1; OX1R antag-1: 19; OXTR ag: 0; OXTR potentiate: -5; OX1R antag-2: -20; CHO parental Ca: -19

What do the screens show for `Cc1cccc(C(=O)N2CCN(c3ccc([N+](=O)[O-])c(N4CCOCC4)c3)CC2)c1`?
V1aR counter: 0; OX1R antag-1: 75*; OXTR ag: -3; OXTR potentiate: -6; OX1R antag-2: -61; CHO parental Ca: -10
